{
  "source": "ChEMBL document CHEMBL4371016",
  "about": "“Proline- and Arginine-Rich Peptides as Flexible Allosteric Modulators of Human Proteasome Activity” (J Med Chem, 2019)",
  "key": {"[1]": {"target": "T1, Proteasome Macropain subunit MB1 (Homo sapiens, UniProt P28074)", "T1 sequence (P28074 whole entry)": "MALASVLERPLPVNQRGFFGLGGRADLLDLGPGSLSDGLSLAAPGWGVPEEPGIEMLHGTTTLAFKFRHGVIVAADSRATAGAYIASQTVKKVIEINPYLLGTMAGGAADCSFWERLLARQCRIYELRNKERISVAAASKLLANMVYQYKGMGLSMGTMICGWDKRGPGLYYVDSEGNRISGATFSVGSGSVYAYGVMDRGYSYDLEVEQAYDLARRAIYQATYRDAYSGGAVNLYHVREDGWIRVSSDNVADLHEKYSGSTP", "assay": "Negative allosteric modulation of SDS-activated human erythrocytes 20S proteasome chymotrypsin like activity using Suc-LLVY-AMC as substrate measured every 2 mins up to 60 mins by fluorescence assay; call rule not given here", "method_in_brief": "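1.4 nM CP (0.001 mg/mL) in 50 mM Tris-HCl pH 8.0, activated with 0.005% SDS where stated, otherwise latent. Suc-LLVY-AMC at 100 μM final. AMC fluorescence read every 2 min up to 60 min at 37 °C. Activity relative to DMSO-treated enzyme, from at least three independent replicates. Peptide stocks 10 mM in DMSO.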"}, "[2]": {"target": "T1, Proteasome Macropain subunit MB1", "assay": "Non-competitive mixed-type inhibition of SDS-activated human erythrocytes 20S proteasome chymotrypsin like activity using Suc-LLVY-AMC as substrate measured every 2 mins up to 60 mins by fluorescence assay", "method_in_brief": "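SDS-activated CP at 1.4 nM. Suc-LLVY-AMC varied from 20 to 200 μM at inhibitor levels of 0.05, 0.1 and 0.2 μM. Fluorescence read kinetically at 37 °C. […] Three independent replicates.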"}, "[3]": {"target": "T1, Proteasome Macropain subunit MB1", "assay": "Negative allosteric modulation of 1 uM Rpt5-activated human erythrocytes 20S proteasome chymotrypsin like activity using Suc-LLVY-AMC as substrate measured every 1 min up to 60 mins by fluorescence assay", "method_in_brief": "(§1)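 Suc-LLVY-AMC at 100 μM final. AMC fluorescence read every 1 min for 60 min at 37 °C. Activity relative to DMSO vehicle, at least three independent replicates.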"}, "[4]": {"target": "T1, Proteasome Macropain subunit MB1", "assay": "Negative allosteric modulation of 10 uM Rpt5-activated human erythrocytes 20S proteasome chymotrypsin like activity using Suc-LLVY-AMC as substrate measured every 1 min up to 60 mins by fluorescence assay", "method_in_brief": "as §1"}, "[5]": {"tested_on": "Fibroblast", "assay": "Cytotoxicity against human primary fibroblasts assessed as effect on cell viability up to 20 uM after 24 hrs by WST1 assay", "format": "cell-based", "method_in_brief": "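Primary human fibroblasts GM04390 in DMEM with 10% heat-inactivated FBS and antibiotics, at 3% O2, 5% CO2, 37 °C; seeded at 100 000 cells/mL, switched to Optimem at 24 h, exposed at 48 h to 0.1–20 μM peptide or DMSO for 24 h. Viability read by WST-1 (10% reagent, 4 h), absorbance 450 nm.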"}},
  "note": "Residues, ends and D or L forms follow the SMILES beside them.",
  "data": [
    {"smiles": "CC(C)C[C@H](NC(=O)[C@H](Cc1ccc(O)cc1)NC(=O)[C@@H]1CCCN1C(=O)[C@@H]1CCCN1C(=O)[C@H](CCCNC(=N)N)NC(=O)[C@@H]1CCCN1C(=O)[C@H](CCCNC(=N)N)NC(=O)[C@H](CCCNC(=N)N)NC(=O)[C@@H](N)CCCNC(=N)N)C(=O)N1CCC[C@H]1C(=O)N[C@@H](CCCNC(=N)N)C(=O)N[C@@H](Cc1c[nH]c2ccccc12)C(=O)NCC(N)=O", "note": "(H-RRRPRPPYLPRWG-NH2)", "values": [
      {"measurement": "IC50", "setting": "[1]; read-out: IC50", "result": 0.113, "unit": "µM"}
    ]},
    {"smiles": "CC(C)C[C@H](NC(=O)[C@@H]1CCCN1C(=O)[C@@H]1CCCN1C(=O)[C@@H]1CCCN1C(=O)[C@@H]1CCCN1C(=O)[C@H](CCCNC(=N)N)NC(=O)[C@H](CCCNC(=N)N)NC(=O)[C@@H](N)CCCNC(=N)N)C(=O)N[C@@H](Cc1ccc(O)cc1)C(=O)N[C@@H](C)C(=O)O", "note": "(H-RRRPPPPLYA-OH)", "values": [
      {"measurement": "IC50", "setting": "[1]", "result": "Not Active"}
    ]},
    {"smiles": "CC(C)C[C@H](NC(=O)[C@H](Cc1ccc(O)cc1)NC(=O)[C@H](CCCNC(=N)N)NC(=O)[C@H](CCCNC(=N)N)NC(=O)[C@@H](N)CCCNC(=N)N)C(=O)N1CCC[C@H]1C(=O)N[C@@H](CCCNC(=N)N)C(=O)N[C@@H](Cc1c[nH]c2ccccc12)C(=O)NCC(=O)O", "note": "(H-RRRYLPRWG-OH)", "values": [
      {"measurement": "IC50", "setting": "[1]; read-out: IC50", "result": 0.111, "unit": "µM"}
    ]},
    {"smiles": "CC(C)C[C@H](NC(=O)[C@H](Cc1ccc(O)cc1)NC(=O)[C@@H]1CCCN1C(=O)[C@@H]1CCCN1C(=O)[C@H](CCCNC(=N)N)NC(=O)[C@@H]1CCCN1C(=O)[C@H](CCCNC(=N)N)NC(=O)[C@H](CCCNC(=N)N)NC(=O)[C@@H](N)CCCNC(=N)N)C(=O)N1CCC[C@H]1C(=O)N[C@@H](CCCNC(=N)N)C(=O)N[C@@H](Cc1ccccc1)C(=O)NCC(=O)O", "note": "(H-RRRPRPPYLPRFG-OH)", "values": [
      {"measurement": "IC50", "setting": "[1]; read-out: IC50", "result": 0.099, "unit": "µM"}
    ]},
    {"smiles": "CC(C)C[C@H](NC(=O)[C@H](Cc1ccc(O)cc1)NC(=O)[C@@H]1CCCN1C(=O)[C@@H]1CCCN1C(=O)[C@H](CCCNC(=N)N)NC(=O)[C@@H]1CCCN1C(=O)[C@H](CCCNC(=N)N)NC(=O)[C@H](CCCNC(=N)N)NC(=O)[C@@H](N)CCCNC(=N)N)C(=O)N1CCC[C@H]1C(=O)N[C@@H](CCCNC(=N)N)C(=O)N[C@@H](Cc1c[nH]c2ccccc12)C(=O)NCC(=O)O", "note": "(H-RRRPRPPYLPRWG-OH)", "values": [
      {"measurement": "IC50", "setting": "[1]; read-out: IC50", "result": 0.05, "unit": "µM"},
      {"measurement": "Ki", "setting": "[2]", "result": 0.0048, "unit": "µM"},
      {"measurement": "IC50", "setting": "[3]", "result": 0.56, "unit": "µM"},
      {"measurement": "IC50", "setting": "[4]", "result": 0.5, "unit": "µM"}
    ]},
    {"smiles": "C[C@H](NC(=O)[C@H](Cc1ccc(O)cc1)NC(=O)[C@H](Cc1ccc(O)cc1)NC(=O)[C@@H]1CCCN1C(=O)[C@@H]1CCCN1C(=O)[C@@H]1CCCN1C(=O)[C@@H]1CCCN1C(=O)[C@H](CCCNC(=N)N)NC(=O)[C@H](CCCNC(=N)N)NC(=O)[C@@H](N)CCCNC(=N)N)C(=O)O", "note": "(H-RRRPPPPYYA-OH)", "values": [
      {"measurement": "IC50", "setting": "[1]", "result": "Not Active"},
      {"measurement": "Activity", "setting": "[5]", "result": "Non-Toxic"}
    ]},
    {"smiles": "CC(C)C[C@H](NC(=O)[C@H](Cc1ccc(O)cc1)NC(=O)[C@H](CCCNC(=N)N)NC(=O)[C@H](CCCNC(=N)N)NC(=O)[C@@H](N)CCCNC(=N)N)C(=O)N1CCC[C@H]1C(=O)N[C@@H](CCCNC(=N)N)C(=O)N[C@@H](Cc1c[nH]c2ccccc12)C(=O)NCC(N)=O", "note": "(H-RRRYLPRWG-NH2)", "values": [
      {"measurement": "IC50", "setting": "[1]; read-out: IC50", "result": 0.082, "unit": "µM"},
      {"measurement": "Ki", "setting": "[2]", "result": 0.0101, "unit": "µM"}
    ]}
  ]
}
